# In ChEMBL document CHEMBL1127034, “Synthesis, antiproliferative, and antiviral activity of 4-amino-1-(beta-D-ribofuranosyl)pyrrolo[2,3-d]pyridazin-7(6H)-one and related derivatives” (J Med Chem, 1993):
# How the values were obtained:
# [1] = test system: Human betaherpesvirus 5; assay: Tested for antiviral activity against human cytomegalovirus by plaque assay; format: functional, organism-based
# Method in brief: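 Towne strain HCMV (plaque-purified P0) on HFF monolayers. Inoculum about 50 PFU in 0.2 mL; compounds dissolved in the overlay medium. IC50 from linear regression of percent inhibition vs log concentration. Ganciclovir positive control; assay sets rejected if it deviated >1.5 SD from its mean response.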
# [2] = test system: HFF; assay: Tested for cytotoxicity in human foreskin fibroblasts at time of HCMV plaque enumeration; format: functional, cell-based
# Method in brief: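 HFF cells (MEM/Earle's, 10% fetal bovine serum), uninfected cells within HCMV plaque-reduction wells. Drug cytopathology scored visually at 30-fold magnification on a 0-4+ scale on the day of staining for plaque enumeration. IC50 from regression against log concentration.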
# [3] = test system: Human alphaherpesvirus 1; assay: Tested for antiviral activity against Herpes simplex virus type-1 using enzyme immunoassay
# [4] = test system: Human betaherpesvirus 5; assay: Tested for antiviral activity against human cytomegalovirus by yield reduction assay; format: functional
# [5] = Tested for the inhibition of KB cell growth; format: functional, cell-based; conditions: Homo sapiens
# Method in brief: (§1)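 KB cells (MEM/Hank's, 5% fetal bovine serum). Growth measured spectrophotometrically after crystal violet staining 2 days after drug treatment. IC50 from linear regression of percent inhibition vs log concentration.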
# [6] = test system: Calu-1; assay: Tested for in vitro cell growth inhibition of CALU-1 cells; format: functional, cell-based; conditions: Homo sapiens
# Method in brief: (§2)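 Adherent tumor lines in RPMI 1640 + 5% fetal bovine serum (UMSCC-10A: MEM-5). Cells/well: UMSCC-10A, CALU-1, NCI-H1437 and HT-29 2000; NCI-H460 1000; DLD-1 1000; SW-620 7500. Compound added 1 day after plating. Sulforhodamine B readout on day 5 (NCI-H460 and SW-620: day 4). IC50 halves growth rate vs control. Top concentration 100 μM.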
# [7] = test system: NCI-H460; assay: Tested for in vitro cell growth inhibition of NCI-H460 cells; format: functional, cell-based; conditions: Homo sapiens; method in brief: as §2
# [8] = test system: L1210; assay: Tested for in vitro cell growth inhibition of L1210 cells; format: functional, cell-based; conditions: Mus musculus
# Method in brief: (§3)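 L1210 cell number counted at 0, 48 and 96 h across a range of concentrations. Growth rate is the slope of semilog cell number vs time as percent of control (ratio of control to treated doubling time); the 48-96 h rate is used if growth slowed. IC50 halves growth rate. Top concentration 100 μM.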
# [9] = test system: L1210; assay: Tested for in vitro cell growth inhibition of L1210 cells; No significant effect; format: functional, cell-based, Mus musculus; method in brief: as §3
# [10] = species on record: Homo sapiens; assay: Tested for in vitro cell growth inhibition of H.Ep. 2 cells; format: functional, cell-based; conditions: HEp-2
# Method in brief: (§4)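 H.Ep.2 cells grown in MEM/Earle's with 15% heat-inactivated calf serum, 5% CO2. 2000 cells/well plated in 5% calf serum; compound added 1 day later. […] Top concentration 100 μM.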
# [11] = Tested for in vitro cell growth inhibition of NCI-H146 cells; format: functional, cell-based; conditions: Homo sapiens
# [12] = test system: SW-620; assay: Tested for in vitro cell growth inhibition of SW-620 cells; format: functional, cell-based; conditions: Homo sapiens; method in brief: as §2
# [13] = test system: NCI-H417; assay: Tested for in vitro cell growth inhibition of NCI-N417 cells; format: functional, cell-based; conditions: Homo sapiens
# [14] = test system: DLD-1; assay: Tested for in vitro cell growth inhibition of DLD-1 cells; format: functional, cell-based; conditions: Homo sapiens; method in brief: as §2
# [15] = Tested for in vitro cell growth inhibition of UMSCC-10A cells; format: functional, cell-based; conditions: Homo sapiens; method in brief: as §2
# [16] = test system: HT-29; assay: Tested for in vitro cell growth inhibition of HT-29 cells; format: functional, cell-based; conditions: Homo sapiens; method in brief: as §2
# [17] = Tested for in vitro cell growth inhibition of NCI-H1437 cells; format: functional, cell-based; conditions: Homo sapiens; method in brief: as §2
# [18] = Tested for the inhibition against KB cell growth; format: functional, cell-based; conditions: Homo sapiens; method in brief: as §1
# [19] = Tested for in vitro cell growth inhibition of NCI-H146 cells; No significant effect; format: functional, cell-based, Homo sapiens
# [20] = species on record: Homo sapiens; assay: Tested for in vitro cell growth inhibition of H.Ep. 2 cells; No significant effect; format: functional, cell-based; method in brief: as §4
# [21] = test system: Calu-1; assay: Tested for in vitro cell growth inhibition of CALU-1 cells; No significant effect; format: functional, cell-based, Homo sapiens; method in brief: as §2
# [22] = test system: NCI-H417; assay: Tested for in vitro cell growth inhibition of NCI-N417 cells; No significant effect; format: functional, cell-based, Homo sapiens
# [23] = species on record: Homo sapiens; assay: Tested for in vitro cell growth inhibition of H. Ep. 2 cells; No significant effect; format: functional, cell-based; method in brief: as §4
# [24] = test system: NCI-H460; assay: Tested for in vitro cell growth inhibition of NCI-H460; format: functional, cell-based; conditions: Homo sapiens; method in brief: as §2
# [25] = Tested for in vitro cell growth inhibition of […] cells; format: functional, cell-based; conditions: Homo sapiens; method in brief: as §2
# [26] = Tested for in vitro cell growth inhibition of NCI-H1437; format: functional; conditions: Homo sapiens; method in brief: as §2
smiles,measurement,setting,value
Nc1nc2c(ncn2COC(CO)CO)c(=O)[nH]1 [GANCICLOVIR],IC50,[1],7700 nM
same,IC50,[2],> 100000 nM
same,IC50,[3],3500 nM
same,IC90,[4],1800 nM
same,IC50,[5],> 100000 nM
Nc1nncc2c1c(Br)cn2C1O[C@H](CO)[C@@H](O)[C@H]1O (stereo partly specified),IC50,[6],11000 nM
same,IC50,[1],121000 nM
same,IC50,[2],100000 nM
same,IC90,[4],1400 nM
same,IC50,[5],12000 nM
same,IC50,[7],11000 nM
Nc1nnc(O)c2c1c(Cl)cn2C1O[C@H](CO)[C@@H](O)[C@H]1O (stereo partly specified),IC50,[1],200 nM
same,IC50,[2],2100 nM
same,IC50,[3],6800 nM
same,IC50,[8],230 nM
same,IC90,[4],700 nM
same,IC50,[5],6100 nM
O=c1[nH][nH]c(=O)c2c1ccn2[C@@H]1O[C@H](CO)[C@@H](O)[C@H]1O,IC50,[9],Not Active
same,IC50,[1],> 100000 nM
same,IC50,[2],> 100000 nM
same,IC50,[3],> 100000 nM
Nc1nnc(O)c2c1c(I)cn2C1O[C@H](CO)[C@@H](O)[C@H]1O (stereo partly specified),IC50,[10],76 nM
same,IC50,[11],420 nM
same,IC50,[6],70 nM
same,IC50,[12],230 nM
same,IC50,[13],280 nM
same,IC50,[1],400 nM
same,IC50,[14],70 nM
same,IC50,[2],1000 nM
same,IC50,[15],2500 nM
same,IC50,[3],4500 nM
same,IC50,[16],500 nM
same,IC50,[17],130 nM
same,IC50,[8],80 nM
same,IC90,[4],20 nM
same,IC50,[5],1200 nM
same,IC50,[7],200 nM
Nc1ncnc2c1ccn2[C@@H]1O[C@H](CO)[C@@H](O)[C@H]1O [TUBERCIDIN],IC50,[18],1000 nM
same,IC50,[8],43 nM
Nc1nnc(O)c2c1ccn2[C@@H]1O[C@H](CO)[C@@H](O)[C@H]1O,IC50,[19],Not Active
same,IC50,[1],> 100000 nM
same,IC50,[20],Not Active
same,IC50,[21],Not Active
same,IC50,[2],> 100000 nM
same,IC50,[3],90000 nM
same,IC50,[22],Not Active
same,IC50,[8],74000 nM
Nc1nncc2c1ccn2C1O[C@H](CO)[C@@H](O)[C@H]1O (stereo partly specified),IC50,[23],Not Active
same,IC50,[9],Not Active
same,IC50,[1],> 100000 nM
same,IC50,[2],> 100000 nM
same,IC50,[3],> 100000 nM
Nc1ncnc2c1c(Br)cn2[C@@H]1O[C@H](CO)[C@@H](O)[C@H]1O,IC50,[2],1200 nM
same,IC90,[4],3500 nM
same,IC50,[5],3000 nM
Nc1n[nH]c(=O)c2c1c(Br)cn2[C@@H]1O[C@H](CO)[C@@H](O)[C@H]1O,IC50,[10],200 nM
same,IC50,[6],230 nM
same,IC50,[1],100 nM
same,IC50,[24],500 nM
same,IC50,[2],2500 nM
same,IC50,[3],2000 nM
same,IC50,[8],100 nM
same,IC50,[25],1300 nM
same,IC90,[4],40 nM
same,IC50,[26],500 nM
same,IC50,[5],< 1200 nM
